Assay results from ChEMBL document CHEMBL4406880, “Design, synthesis, and bioactivity of dihydropyrimidine derivatives as kinesin spindle protein inhibitors” (Bioorg Med Chem, 2019).

Key:
[1] = test system: NCI-H322M; experiment: Growth inhibition of human NCI-H322M cells assessed as growth percentage at 10 uM incubated for 48 hrs by sulforhodamine B assay relative to control; assay type: functional; conditions: read-out: Activity
How it was run: (§1)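 NCI-60 one-dose screen. Cells in RPMI 1640 with 5% FBS and 2 mM L-glutamine, seeded at 5,000–40,000 cells/well according to doubling time, and preincubated overnight at 37 °C, 5% CO2. A time-zero plate was TCA-fixed at drug addition. Compound from DMSO stock, final 10 µM, 48 h; DMSO vehicle controls. Fixation with TCA, 10% final (16% for suspension cells). SRB stain, Tris solubilization, A515. Result given as % growth versus untreated cells.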

[2] = test system: NCI-H522; experiment: Growth inhibition of human NCI-H522 cells assessed as growth percentage at 10 uM incubated for 48 hrs by sulforhodamine B assay relative to control; assay type: functional; conditions: NCI-H522, 48 h, read-out: Activity; how it was run: as §1
[3] = test system: HCT-116; experiment: Growth inhibition of human HCT116 cells assessed as growth percentage at 10 uM incubated for 48 hrs by sulforhodamine B assay relative to control; assay type: functional; conditions: HCT-116, 48 h, read-out: Activity
How it was run: (§2)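 NCI-60 one-dose screen: cells in RPMI 1640 with 5% FBS and 2 mM L-glutamine, plated at 5,000–40,000 cells/well and preincubated 24 h at 37 °C, 5% CO2. Compound is added from a DMSO stock to a final 10 µM and incubated 48 h. Cells are TCA-fixed and stained with sulforhodamine B, read at 515 nm. Output is % growth versus untreated control, with a time-zero plate.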

[4] = test system: HT-29; experiment: Growth inhibition of human HT-29 cells assessed as growth percentage at 10 uM incubated for 48 hrs by sulforhodamine B assay relative to control; assay type: functional; conditions: HT-29, 48 h, read-out: Activity; how it was run: as §1
[5] = test system: SF-295; experiment: Growth inhibition of human SF295 cells assessed as growth percentage at 10 uM incubated for 48 hrs by sulforhodamine B assay relative to control; assay type: functional; conditions: SF-295, 48 h, read-out: Activity
How it was run: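 NCI-60 single-dose screen. Cells were grown in RPMI 1640 with 5% FBS and 2 mM L-glutamine and plated at 5,000–40,000 cells/well. After an overnight preincubation at 37 °C in 5% CO2, compound was added at a final 10 µM from a DMSO stock, with DMSO/PBS controls. After 48 h, cells were TCA-fixed and stained with 0.4% SRB, and absorbance was read at 515 nm. Growth is given as a percentage of untreated control.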

[6] = test system: OVCAR-3; experiment: Growth inhibition of human OVCAR3 cells assessed as growth percentage at 10 uM incubated for 48 hrs by sulforhodamine B assay relative to control; assay type: functional; conditions: OVCAR-3, 48 h, read-out: Activity; how it was run: as §1
[7] = test system: OVCAR-4; experiment: Growth inhibition of human OVCAR4 cells assessed as growth percentage at 10 uM incubated for 48 hrs by sulforhodamine B assay relative to control; assay type: functional; conditions: OVCAR-4, 48 h, read-out: Activity; how it was run: as §1
[8] = test system: 786-0; experiment: Growth inhibition of human 786-0 cells assessed as growth percentage at 10 uM incubated for 48 hrs by sulforhodamine B assay relative to control; assay type: functional; conditions: 786-0, 48 h, read-out: Activity; how it was run: as §2
[9] = test system: MDA-MB-468; experiment: Growth inhibition of human MDA-MB-468 cells assessed as growth percentage at 10 uM incubated for 48 hrs by sulforhodamine B assay relative to control; assay type: functional; conditions: MDA-MB-468, 48 h, read-out: Activity; how it was run: as §1
[10] = Growth inhibition of human HEK293 cells assessed as cell viability at 0.39 ug incubated for 48 hrs by MTT assay relative to control; assay type: cell-based; conditions: read-out: Activity
[11] = Growth inhibition of human HEK293 cells assessed as cell viability at 1.56 ug incubated for 48 hrs by MTT assay relative to control; assay type: cell-based; conditions: read-out: Activity
[12] = Growth inhibition of human HEK293 cells assessed as cell viability at 6.25 ug incubated for 48 hrs by MTT assay relative to control; assay type: cell-based; conditions: read-out: Activity
[13] = Growth inhibition of human HEK293 cells assessed as cell viability at 25 ug incubated for 48 hrs by MTT assay relative to control; assay type: cell-based; conditions: read-out: Activity
[14] = Growth inhibition of human HEK293 cells assessed as cell viability at 100 ug incubated for 48 hrs by MTT assay relative to control; assay type: cell-based; conditions: read-out: Activity
[15] = test system: HEK293; experiment: Growth inhibition of human HEK293 cells assessed as cell viability incubated for 48 hrs by MTT assay; assay type: cell-based; parameters: unit not given here
How it was run: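 HEK 293 normal-cell growth inhibition; measured in triplicate, IC50 reported as mean ± SD.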

[16] = Inhibition of kinesin (unknown origin) assessed as reduction in ATPase activity using microtubule as substrate measured for 5 to mins; parameters: species or system Homo sapiens

Row | SMILES | growth at 10 µM [1] | growth at 10 µM [2] | growth at 10 µM [3] | growth at 10 µM [4] | growth at 10 µM [5] | growth at 10 µM [6] | growth at 10 µM [7] | growth at 10 µM [8] | growth at 10 µM [9] | viability at 48 h, 0.39 ug [10] | viability at 48 h, 1.56 ug [11] | viability at 48 h, 6.25 ug [12] | viability at 48 h, 25 ug [13] | viability at 48 h, 100 ug [14] | IC50 [15] | IC50 [16]
1 | O=C1NC2=C(C(=O)c3ccccc32)C(c2ccc3c(c2)OCO3)N1 (racemic) | 111% | 90.7% | 108% | 107% | 103% | 115% | 116% | 106% | 114% |  |  |  |  |  |  | 
2 | COCCOC(=O)C1=C(C)NC(=O)NC1c1ccc2c(c1)OCO2 (racemic) | 107% | 91.8% | 107% | 102% | 98.5% | 110% | 94.4% | 102% | 106% |  |  |  |  |  |  | 
3 | CC1=C(C(=O)OCc2ccccc2)C(c2ccc3c(c2)OCO3)NC(=O)N1 (racemic) | 104% | 87.7% | 88.3% | 109% | 95.3% | 119% | 91% | 99.1% | 92% |  |  |  |  |  |  | 
4 | CC1(C)CC(=O)C2=C(C1)NC(=O)NC2c1ccc2c(c1)OCO2 (racemic) | 105% | 93.9% | 101% | 114% | 112% | 115% | 102% | 105% | 118% | 78% | 71.5% | 60.1% | 50.9% | 43.5% | 33.2 | 3.95 µM
5 | CC(=O)N1C(=S)NC(C)=C(C(=O)OC(C)C)C1c1ccc2c(c1)OCO2 (racemic) | 99.5% | 78% | 93.8% | 105% | 99.4% | 109% | 100% | 102% | 104% |  |  |  |  |  |  | 
6 | COCCOC(=O)C1=C(C)NC(=S)NC1c1ccc2c(c1)OCO2 (racemic) | 101% | 94.3% | 103% | 96.7% | 105% | 111% | 103% | 107% |  |  |  |  |  |  |  | 
7 | CC1=C(C(=O)OCC(C)C)C(c2ccc3c(c2)OCO3)NC(=S)N1 (racemic) | 117% | 82.2% | 101% | 106% | 104% | 109% | 103% | 104% | 94.6% |  |  |  |  |  |  | 
8 | CC(=O)C1=C(C)Nc2nc3ccccc3n2C1c1ccc2c(c1)OCO2 (racemic) | 98.1% | 73% | 98.9% | 105% | 103% | 105% | 102% | 100% | 109% | 77.4% | 70.7% | 59% | 48.6% | 36.6% | 19.3 | 14.1 µM
9 | COCCOC(=O)C1=C(C)NC(=S)N(C(C)=O)C1c1ccc2c(c1)OCO2 (racemic) | 101% | 91.6% | 103% | 106% | 98.5% | 101% | 87.6% | 108% | 105% |  |  |  |  |  |  | 
10 | CC1=C(C(=O)OCc2ccccc2)C(c2ccc3c(c2)OCO3)NC(=S)N1 (racemic) | 95.1% | 89.5% | 93.1% | 105% | 102% | 98.4% | 84.5% | 105% |  |  |  |  |  |  |  | 
